Published values from different studies.
Compare with care: the assays were run in different laboratories.
Target: Serine/threonine-protein kinase tousled-like 2 (TLK2, Homo sapiens, UniProt Q86UE8)

CN(C)c1ncnc(-c2ccc3nc(Nc4cc(CN5CCN(C(=O)CC(F)(F)F)CC5)ccn4)[nH]c3c2)c1Cl — remaining binding (cell-free assay; competition with immobilised ligand; 1 µM): 100%
O=C1Nc2ccc(Cl)cc2C1=Cc1cc(Cl)c(O)c(Cl)c1 — remaining signal (cell-free assay; 0.5 µM): 105%
CCCCNc1ncc2c(-c3ccc(F)cc3)nn(C[C@H]3CC[C@H](N)CC3)c2n1 — inhibition (target engagement in cells; inhibitor; chemoproteomics; 20 mM): -20.7%
CN1CC(Oc2cnc(C#N)cc2-c2ccn3nc(NC(=O)C4CC4)cc3c2)C1 — inhibition (enzyme activity; inhibitor; 1 µM): 1%
O=C(Nc1cccnn1)N1CC(C/C=C/c2cncc(Oc3ccc(C(F)(F)F)cn3)n2)C1 — remaining binding (cell-free assay; competition with immobilised ligand; 1 µM): 100%
O=C(Nc1cnn(-c2csc(C(=O)NC3COC3)c2)c1)Nc1ccccc1Cl — remaining activity (enzyme activity; inhibitor; 5 µM): 99.1%
CCC(=O)N[C@@H]1CC[C@H](C(=O)N(C)c2ccc(-c3nc4ccccc4o3)cc2)C1 — remaining binding (cell-free assay; competition with immobilised ligand; 1 µM): 100%
Cc1ccc(NC(=O)c2ccc(C)c(C(F)(F)F)c2)cc1C#Cc1nn(C2CCC(O)CC2)c2ncnc(N)c12 (centres unmarked) — remaining signal (cell-free assay; 10 µM): 93%
CC(C)(C)c1nc2c(s1)c1nc(N)ncc1c1ccc(NS(=O)(=O)c3c(F)cccc3F)c(F)c12 — remaining activity (enzyme activity; inhibitor; radiometric; 1 µM): 109%
C[S+]([O-])c1ccc(-c2nc(-c3ccncc3)c(-c3ccc(F)cc3)[nH]2)cc1 (centres unmarked) — remaining signal (cell-free assay; 0.5 µM): 96.5%
Nc1ncnc2occ(-c3ccc(NC(=O)Nc4cc(C(F)(F)F)ccc4F)cc3)c12 — remaining signal (cell-free assay; inhibitor; 20 µM): 89%
O=C(Nc1cnn(-c2csc(C(=O)NC3COC3)c2)c1)Nc1c(F)cccc1Cl — remaining activity (enzyme activity; inhibitor; 5 µM): 109%
COc1cc(Nc2c(C#N)cnc3cc(OCCCN4CCN(C)CC4)c(OC)cc23)c(Cl)cc1Cl — remaining signal (cell-free assay; 0.5 µM): 92.2%
COc1ccc2cc(OCC3(C(=O)O)CN(C(=O)c4ccc(F)cc4)C3)ccc2c1 — remaining binding (cell-free assay; competition with immobilised ligand; 1 µM): 100%
Oc1cccc(-c2nc(N3CCOCC3)c3oc4ncccc4c3n2)c1 — remaining signal (cell-free assay; 0.5 µM): 102%
CCCOc1ccc([C@H]2[C@H](C(=O)O)[C@@H](c3ccc4c(c3)OCO4)CN2CC(=O)Nc2c(CC)cccc2CC)cc1 — remaining binding (cell-free assay; competition with immobilised ligand; 1 µM): 94%
Cc1ccc(C(=O)Nc2ccc(CN3CCN(C)CC3)c(C(F)(F)F)c2)cc1C#Cc1cnc2cccnn12 — remaining activity (enzyme activity; inhibitor; 23.5 nM): 100%
COc1cccc2c(NCc3ccccc3)nc(-n3c(N)nc4ccccc43)nc12 — inhibition (target engagement in cells; inhibitor; chemoproteomics; 20 mM): -7.5%
O=C(Nc1cnc(Oc2ccc(F)cc2)nc1)N1CCc2ncccc2[C@@H]1c1ccc(F)cc1 — remaining binding (cell-free assay; competition with immobilised ligand; 1 µM): 89%
CNC(=O)c1cc(Oc2ccc(NC(=O)Nc3ccc(Cl)c(C(F)(F)F)c3)cc2)ccn1 — inhibition (enzyme activity; inhibitor; 0.3 µM): -9%
